Laboratory results: article PMC3495079 (Biochemistry, 2012)

Experiments:
AsDcpS [1] = target: T1, AsDcpS (Ascaris suum, UniProt D3K0N9); assay: HPLC analysis of cap analog hydrolysis by recombinant DcpS; type: biochemical, A. suum; conditions: 15 μM substrate; for Hydrolysis by DcpS (HPLC): up to 24 h
HsDcpS [2] = target: T2, HsDcpS (Homo sapiens, UniProt Q96C86); assay: HPLC analysis of cap analog hydrolysis by recombinant DcpS; type: biochemical; conditions: for Hydrolysis by DcpS (HPLC, Figure 3): 60 min or 24 h; for Hydrolysis by DcpS (HPLC): up to 24 h
T2 sequence (Q96C86 1-337): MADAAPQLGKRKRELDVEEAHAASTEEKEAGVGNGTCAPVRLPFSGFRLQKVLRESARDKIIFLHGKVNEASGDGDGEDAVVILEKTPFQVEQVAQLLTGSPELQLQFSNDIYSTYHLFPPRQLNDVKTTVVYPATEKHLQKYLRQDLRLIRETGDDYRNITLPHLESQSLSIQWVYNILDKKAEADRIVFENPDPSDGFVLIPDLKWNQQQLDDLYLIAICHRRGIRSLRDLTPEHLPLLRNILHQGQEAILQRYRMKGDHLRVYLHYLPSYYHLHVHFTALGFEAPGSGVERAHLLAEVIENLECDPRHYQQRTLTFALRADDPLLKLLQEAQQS
How it was run: (§1)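 His-tagged recombinant enzyme was expressed in E. coli and purified by Ni-NTA and gel filtration. Cap analog (15 μM) was preincubated 10 min, then DcpS was added at 0.02 or 0.2 μM. Buffers were Tris/MgAc/(NH4)2SO4 at 37 °C, or Tris/KCl/EDTA/DTT at 20 °C. Aliquots were taken at 5–60 min and 24 h and heat-stopped (97 °C, 2.5 min). Reverse-phase HPLC used a methanol/KH2PO4 gradient with A260 and fluorescence detection. Products were identified by retention time, and % substrate hydrolyzed was recorded.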

CeDcpS [3] = target: T3, CeDcpS (Caenorhabditis elegans, UniProt G5EFS4); assay: as above; type: biochemical, C. elegans; conditions: 15 μM substrate; for Hydrolysis by DcpS (HPLC): up to 24 h
T3 sequence (G5EFS4 1-311): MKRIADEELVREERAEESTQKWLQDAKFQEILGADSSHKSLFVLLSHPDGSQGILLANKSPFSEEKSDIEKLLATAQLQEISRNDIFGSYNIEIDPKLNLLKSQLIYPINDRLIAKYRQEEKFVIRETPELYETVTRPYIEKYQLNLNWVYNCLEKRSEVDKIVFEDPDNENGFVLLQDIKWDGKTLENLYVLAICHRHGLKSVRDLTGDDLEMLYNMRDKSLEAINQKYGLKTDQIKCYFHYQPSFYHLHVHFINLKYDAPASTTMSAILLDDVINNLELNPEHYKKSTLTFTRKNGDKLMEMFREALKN
How it was run: as §1

CeDcpS [4] = target: T3, CeDcpS; assay: Fluorescence titration; type: binding, C. elegans; conditions: for Equilibrium association constant KAS, CeDcpS: 20 °C, 50 mM Tris HCl, 200 mM KCl, 0.5 mM EDTA, 1 mM DTT, pH 7.6
How it was run: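 His-tagged CeDcpS was expressed in E. coli and purified by Ni-NTA and gel filtration. Binding was read as quenching of intrinsic Trp fluorescence using time-synchronized titration. Ligand solutions of increasing concentration (5 μM–2 mM) were added to 0.2 μM initial protein. Excitation was 280 nm and emission 340 nm, corrected for dilution and inner filter. KAS was fitted by non-linear regression and reported as a weighted average of 3–5 titrations.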

AsDcpS [5] = target: T1, AsDcpS; assay: Fluorescence titration; type: binding, A. suum; conditions: for Equilibrium association constant KAS, AsDcpS: 20 °C, 50 mM Tris HCl, 200 mM KCl, 0.5 mM EDTA, 1 mM DTT, pH 7.6
HsDcpS [6] = target: T2, HsDcpS; conditions: 20 °C, 50 mM Tris HCl, 200 mM KCl, 0.5 mM EDTA, 1 mM DTT, pH 7.6; cited from earlier work
[7] = tested on: recombinant C. elegans decapping scavenger; assay: Competitor inhibition of CeDcpS hydrolytic activity; type: biochemical
CeDcpS [8] = target: T3, CeDcpS; assay: Inhibition of DcpS hydrolysis of m^7GpppG, HPLC; type: biochemical, C. elegans
How it was run: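 Recombinant His-tagged C. elegans DcpS was expressed in E. coli and purified by Ni-NTA and gel filtration. Enzyme at 0.02 μM, m7GpppG 15 μM, test compound 0.1–50 μM, in 50 mM Tris HCl, 200 mM KCl, 0.5 mM EDTA, 1 mM DTT, pH 7.6. Preincubated 10 min, reacted 10 min at 20 °C, heat-stopped, products by reverse-phase HPLC. IC50 taken from conversion versus concentration; Ki from tight-binding competitive equation.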

HsDcpS [9] = target: T2, HsDcpS; assay: Inhibition of DcpS hydrolysis of m^7GpppG, HPLC; type: biochemical
AsDcpS [10] = target: T1, AsDcpS; assay: Inhibition of DcpS hydrolysis of m^7GpppG, HPLC; type: biochemical, A. suum
ScDcpS [11] = target: T4, ScDcpS (Saccharomyces cerevisiae, UniProt Q06151); assay: HPLC analysis of cap analog hydrolysis by recombinant DcpS; type: biochemical, S. cerevisiae; conditions: 15 μM substrate; for Hydrolysis by DcpS (HPLC): up to 24 h
T4 sequence (Q06151 whole entry): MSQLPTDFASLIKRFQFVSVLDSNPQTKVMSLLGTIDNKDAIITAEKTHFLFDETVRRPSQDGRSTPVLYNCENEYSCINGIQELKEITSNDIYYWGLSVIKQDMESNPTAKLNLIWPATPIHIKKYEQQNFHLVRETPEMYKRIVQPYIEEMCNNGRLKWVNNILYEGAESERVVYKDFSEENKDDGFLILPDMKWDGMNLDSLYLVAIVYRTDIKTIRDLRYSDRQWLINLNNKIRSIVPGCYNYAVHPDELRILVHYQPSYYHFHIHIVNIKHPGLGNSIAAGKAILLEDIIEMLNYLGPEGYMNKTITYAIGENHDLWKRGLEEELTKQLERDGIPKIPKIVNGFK
How it was run: as §1

ScDcpS [12] = target: T4, ScDcpS; assay: Inhibition of DcpS hydrolysis of m^7GpppG, HPLC; type: biochemical, S. cerevisiae
How it was run: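 Yeast DcpS (His-tagged, E. coli-expressed, Ni-NTA plus gel filtration) used at 0.10 μM to give 50% uninhibited conversion in 10 min. Substrate m7GpppG 15 μM; test compound 0.1–50 μM; buffer 50 mM Tris HCl, 200 mM KCl, 0.5 mM EDTA, 1 mM DTT, pH 7.6; 20 °C. Stopped at 97 °C for 2.5 min, analysed by reverse-phase HPLC. IC50 from substrate-conversion plot; Ki via tight-binding competitive equation.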

HsDcpS [13] = target: T2, HsDcpS; assay: Fluorescence titration; type: binding; conditions: ratio of KAS values
CeDcpS [14] = target: T3, CeDcpS; conditions: substrate of CeDcpS; cited from earlier work
ScDcpS [15] = target: T4, ScDcpS; conditions: substrate of ScDcpS; cited from earlier work
recombinant CeDcpS = conditions: substrate m^7GpppBODIPY; cited from earlier work
[16] = condition (2): 20 °C, pH 7.6, 0.02 μM DcpS
[17] = condition (2): 20 °C, pH 7.6, 15 μM substrate, 0.02 μM DcpS
[18] = condition (2), 0.02 μM DcpS, Figure 3
[19] = condition (1): 37 °C, pH 8.0, 0.02 or 0.2 μM DcpS
[20] = condition (2): 20 °C, pH 7.6, 0.2 μM DcpS
[21] = condition (1): 37 °C, pH 8.0, 15 μM substrate, 0.02 or 0.2 μM DcpS
[22] = condition (2): 20 °C, pH 7.6, 15 μM substrate, 0.2 μM DcpS
[23] = after 60 min, 20 °C, pH 7.6, 0.02 μM DcpS

T1 sequence (D3K0N9 whole entry): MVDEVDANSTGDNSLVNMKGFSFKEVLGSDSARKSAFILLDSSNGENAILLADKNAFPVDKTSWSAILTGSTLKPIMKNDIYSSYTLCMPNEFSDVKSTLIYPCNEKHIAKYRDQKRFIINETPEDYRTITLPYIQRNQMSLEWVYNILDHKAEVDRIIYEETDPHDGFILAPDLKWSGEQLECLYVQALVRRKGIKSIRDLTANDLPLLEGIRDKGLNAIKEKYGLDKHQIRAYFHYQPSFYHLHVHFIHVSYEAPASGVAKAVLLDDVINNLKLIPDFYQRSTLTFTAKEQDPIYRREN

SMILES	Hydrolysis by DcpS (HPLC, Figure 3) (AsDcpS [1]; [16])	Hydrolysis by DcpS (HPLC, Figure 3) (HsDcpS [2]; [17])	Hydrolysis by DcpS (HPLC, Figure 3) (CeDcpS [3]; [16])	Equilibrium association constant KAS, CeDcpS (CeDcpS [4])	Equilibrium association constant KAS, AsDcpS (AsDcpS [5])	Hydrolysis by DcpS (HPLC) (AsDcpS [1]; [19])	Hydrolysis by DcpS (HPLC) (AsDcpS [1]; [20])	Hydrolysis by DcpS (HPLC) (HsDcpS [2]; [21])	Hydrolysis by DcpS (HPLC) (HsDcpS [2]; [22])	Hydrolysis by DcpS (HPLC) (CeDcpS [3]; [19])	Hydrolysis by DcpS (HPLC) (CeDcpS [3]; [20])	Hydrolysis by DcpS (HPLC) (ScDcpS [11]; [19])	Hydrolysis by DcpS (HPLC) (ScDcpS [11]; [20])	further results
Nc1nc2c(ncn2[C@@H]2O[C@H](COP(=O)(O)OP(=O)(O)OP(=O)(O)OC[C@H]3O[C@@H](n4cnc5c(=O)[nH]c(N)nc54)[C@H](O)[C@@H]3O)[C@@H](O)[C@H]2O)c(=O)[nH]1 [GpppG]	does not occur	does not occur	much slower as compared to m^7GpppG											
C[n+]1cn([C@@H]2O[C@H](COP(=O)(O)O)[C@@H](O)[C@H]2O)c2nc(N)[nH]c(=O)c21 [m^7GMP, 7-methylguanosine monophosphate]				8.00 ± 0.65 µM⁻¹	26.35 ± 1.84 µM⁻¹									Equilibrium association constant KAS, HsDcpS (HsDcpS [6]): 19 ± 1 µM⁻¹; Competitor concentration for 50% inhibition, fold higher than for m^7GDP [7]: about 20 fold
Cn1c[n+]([C@@H]2O[C@H](COP(=O)([O-])OP(=O)(O)OP(=O)(O)O)[C@@H](O)[C@H]2O)c2nc(N)[nH]c(=O)c21 [m^7GTP]	efficiently hydrolyzed	efficiently hydrolyzed	efficiently hydrolyzed											Rate of degradation by HsDcpS, fold slower than by AsDcpS and CeDcpS (HsDcpS [2]; [18]): 2 fold
C[n+]1cn([C@@H]2O[C@H](COP(=O)(O)OP(=O)([O-])O)[C@@H](O)[C@H]2O)c2nc(N)[nH]c(=O)c21 [m^7GDP, 7-methylguanosine diphosphate]						not degraded	resistant to cleavage	not degraded	resistant to cleavage	not degraded	resistant to cleavage	not degraded	resistant to cleavage	Kd (CeDcpS [4]): 10.3 nM; IC50 (CeDcpS [8]): 2170 ± 130 nM; Ki (CeDcpS [8]): 156 ± 20 nM; IC50 (HsDcpS [9]): 4170 ± 500 nM; IC50 (AsDcpS [10]): 1440 ± 110 nM; Kd (AsDcpS [5]): 5.4 nM; Equilibrium association constant KAS, HsDcpS (HsDcpS [6]): 114 ± 8 µM⁻¹; IC50 (ScDcpS [12]): 3950 ± 230 nM; Ki (ScDcpS [12]): 36 ± 2 nM; Fold higher affinity of human DcpS compared to m^7GMP (HsDcpS [13]): 6 fold
C[n+]1cn([C@@H]2O[C@H](COP(=O)(O)OP(=O)(O)OP(=O)(O)OC[C@H]3O[C@@H](n4c[n+](C)c5c(=O)[nH]c(N)nc54)[C@H](O)[C@@H]3O)[C@@H](O)[C@H]2O)c2nc(N)[nH]c(=O)c21 [m^7Gpppm^7G]							significantly slower than that of m^7GpppG		significantly slower than that of m^7GpppG		significantly slower than that of m^7GpppG		significantly slower than that of m^7GpppG	
CN(C)c1nc2c(c(=O)[nH]1)[n+](C)cn2[C@@H]1O[C@H](COP(=O)(O)O)[C@@H](O)[C@H]1O [m3^2,2,7GMP]				2.88 ± 0.67 µM⁻¹	0.28 ± 0.27 µM⁻¹									
CN(C)c1nc2c(c(=O)[nH]1)[n+](C)cn2[C@@H]1O[C@H](COP(=O)(O)OP(=O)(O)OP(=O)(O)O)[C@@H](O)[C@H]1O [m3^2,2,7GTP]	have activity		have activity											
Cn1c[n+]([C@@H]2O[C@H](COP(=O)(O)OP(=O)([O-])OP(=O)(O)OC[C@H]3O[C@@H](n4cnc5c(=O)[nH]c(N)nc54)[C@H](O)[C@@H]3O)[C@@H](O)[C@H]2O)c2nc(N)[nH]c(=O)c21 [m^7GpppG]						very fast		very fast		very fast		very fast		Extent of decapping (% of hydrolyzed substrate) (AsDcpS [1]; [23]): 95%; Time to complete conversion of the substrate to products (AsDcpS [1]; [20]): less than 3 minutes; Extent of decapping (% of hydrolyzed substrate) (HsDcpS [2]; after 60 min, 20 °C, pH 7.6, 15 μM substrate, 0.02 μM DcpS): 95%; Cleavage efficiency by HsDcpS, fold higher than m^7GTP (HsDcpS [2]; [18]): ~ 2 fold; Time to complete conversion of the substrate to products (HsDcpS [2]; [22]): less than 3 minutes; Km (CeDcpS [14]): 1.17 ± 0.14 µM; Extent of decapping (% of hydrolyzed substrate) (CeDcpS [3]; [23]): 95%; Time to complete conversion of the substrate to products (CeDcpS [3]; [20]): less than 3 minutes; Km (ScDcpS [15]): 0.14 µM; Time to complete conversion of the substrate to products (ScDcpS [11]; [20]): less than 3 minutes
CN(C)c1nc2c(c(=O)[nH]1)[n+](C)cn2[C@@H]1O[C@H](COP(=O)(O)OP(=O)(O)O)[C@@H](O)[C@H]1O [m3^2,2,7GDP, 2,2,7-trimethylguanosine diphosphate]				1.44 ± 0.26 µM⁻¹	0.53 ± 0.16 µM⁻¹	not degraded	resistant to cleavage	not degraded	resistant to cleavage	not degraded	resistant to cleavage	not degraded	resistant to cleavage	
CN(C)c1nc2c(c(=O)[nH]1)[n+](C)cn2[C@@H]1O[C@H](COP(=O)(O)OP(=O)(O)OP(=O)(O)OC[C@H]2O[C@@H](n3cnc4c(=O)[nH]c(N)nc43)[C@H](O)[C@@H]2O)[C@@H](O)[C@H]1O [m3^2,2,7GpppG]	readily hydrolyze	not observed	readily hydrolyze											Ki (recombinant CeDcpS): 28000 nM
